Data as given in ChEMBL document CHEMBL1150247, “Structural determinants for affinity enhancement of a dual antagonist peptide entry inhibitor of human immunodeficiency virus type-1” (J Med Chem, 2008).
Activity calls are given as the source filed them. The rule behind the calls is not given here.

Key:
[1] = Inhibition of HIV1 YU2 gp120 binding to immobilized CD4 by surface plasmon resonance method; parameters: species or system Human immunodeficiency virus 1
[2] = tested on: Human immunodeficiency virus 1; assay: Antiviral activity against HIV1 BaL in CCR5 expressing P4 cells after 2 hrs; assay type: functional, organism-based; conditions: Human immunodeficiency virus 1, BaL, P4, 2 h
In short: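 P4-CCR5 cells (DMEM, 10% FBS, puromycin) seeded 1.2×10^4/well ~18 h ahead; exposed 2 h to HIV-1 BaL plus peptide, washed, cultured 46 more h; infection read by β-galactosidase reporter assay. Infectivity relative to mock-treated infected cells; IC50 from sigmoidal dose-response fit; two independent experiments combined.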

[3] = Cytotoxicity against CCR5 expressing human P4 cells after 2 hrs by MTT assay; assay type: cell-based; conditions: p4, 2 h
In short: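 P4-CCR5 cells seeded 4×10^4/well ~18 h ahead, exposed 2 h to varying peptide concentrations, washed, then viability by MTT; triplicate in two independent assays.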

[4] = Binding affinity to immobilized HIV1 YU2 gp120 by surface plasmon resonance method; parameters: species or system Human immunodeficiency virus 1
In short: (§1)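 YU2 gp120 (Drosophila S2-expressed, F105-affinity purified) amine-coupled to CM5 chip (~4000 RU); peptides in PBS injected at 15 μL/min, 5 min association, 5 min dissociation. Buffer and anti-IL5Rα 2B6R control-surface responses subtracted; kinetic constants fitted in BIAevaluation.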

[5] = Binding affinity to HIV1 YU2 gp120 by isothermal titration calorimetric method; parameters: species or system Human immunodeficiency virus 1
[6] = Inhibition of HIV1 YU2 gp120 binding to immobilized CD4 binding site specific b6 monoclonal antibody by surface plasmon resonance method; parameters: species or system Human immunodeficiency virus 1
[7] = Inhibition of HIV1 YU2 gp120 binding to immobilized CD4 binding site specific immunoglobulin G b12 monoclonal antibody by surface plasmon resonance method; parameters: species or system Human immunodeficiency virus 1
[8] = Inhibition of HIV1 YU2 gp120 binding to immobilized CD4 binding site specific F105 monoclonal antibody by surface plasmon resonance method; parameters: species or system Human immunodeficiency virus 1
[9] = Inhibition of HIV1 YU2 gp120 binding to immobilized CD4 induced 17b monoclonal antibody by surface plasmon resonance method; parameters: species or system Human immunodeficiency virus 1
[10] = tested on: Human immunodeficiency virus 1; assay: Binding affinity to immobilized HIV1 YU2 gp120 upto 1 mM by surface plasmon resonance method; in short: as §1

| Compound | IC50 [1] [nM] | IC50 [2] [nM] | Activity [3] | Kd [4] [nM] | Kd [5] [nM] | IC50 [6] [nM] | IC50 [7] [nM] | IC50 [8] [nM] | IC50 [9] [nM] | Activity [10] |
| --- | --- | --- | --- | --- | --- | --- | --- | --- | --- | --- |
| CC[C@H](C)[C@H](NC(=O)[C@@H](N)CCCNC(=N)N)C(=O)N[C@@H](CC(N)=O)C(=O)N[C@@H](CC(N)=O)C(=O)N[C@H](C(=O)N1C[C@@H](n2cc(-c3ccccc3)nn2)C[C@H]1C(=O)N[C@@H](Cc1c[nH]c2ccccc12)C(=O)N[C@@H](CO)C(=O)N[C@@H](CCC(=O)O)C(=O)N[C@@H](C)C(=O)N[C@@H](CCSC)C(=O)N[C@@H](CCSC)C(=O)O)[C@@H](C)CC | 154 | 1400 | Non-toxic | 23 | 33 | 106 | 162 | 109 | 172 | – |
| CC[C@H](C)[C@H](NC(=O)[C@@H](N)CCCNC(=N)N)C(=O)N[C@@H](CC(N)=O)C(=O)N[C@@H](CC(N)=O)C(=O)N[C@H](C(=O)N1C[C@@H](n2cc(C3(N)CCCCC3)nn2)C[C@H]1C(=O)N[C@@H](Cc1c[nH]c2ccccc12)C(=O)N[C@@H](CO)C(=O)N[C@@H](CCC(=O)O)C(=O)N[C@@H](C)C(=O)N[C@@H](CCSC)C(=O)N[C@@H](CCSC)C(=O)O)[C@@H](C)CC | – | – | – | – | – | – | – | – | – | inactive |
| CC[C@H](C)[C@H](NC(=O)[C@@H](N)CCCNC(=N)N)C(=O)N[C@@H](CC(N)=O)C(=O)N[C@@H](CC(N)=O)C(=O)N[C@H](C(=O)N1CCC[C@H]1C(=O)N[C@@H](Cc1c[nH]c2ccccc12)C(=O)N[C@@H](CO)C(=O)N[C@@H](CCC(=O)O)C(=O)N[C@@H](C)C(=O)N[C@@H](CCSC)C(=O)N[C@@H](CCSC)C(=O)O)[C@@H](C)CC [RINNIPWSEAMM] | 5400 | 48000 | Non-toxic | 5000 | 2600 | 10000 | 8800 | 6400 | 7200 | – |
